The source made the active and inactive calls. The calls are words filed in the database; no cut-off is given here.
What was measured:
HT-29 = assay: Cytotoxicity against human HT29 cells by MTT assay; assay type: functional, cell-based
How it was run: (§1)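 MTT colorimetric proliferation assay on human and murine tumour cell lines. Compounds tested over 50 to 0.1 µM; IC50 calculated from the concentration response.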

NCI-H295R = assay: Cytotoxicity against human H295R cells by MTT assay; assay type: functional, cell-based; how it was run: as §1
A549 = assay: Cytotoxicity against human A549 cells by MTT assay; assay type: functional, cell-based
HepG2 [1] = assay: Cytotoxicity against human HepG2 cells by MTT assay; assay type: functional, cell-based; how it was run: as §1
OVCAR-3 [2] = assay: Cytotoxicity against human Ovcar3 cells by MTT assay; assay type: functional, cell-based; how it was run: as §1
BNL [3] = assay: Cytotoxicity against mouse BNL cells by MTT assay; assay type: functional, cell-based; how it was run: as §1
HeLa = assay: Cytotoxicity against human HeLa cells by MTT assay; assay type: functional, cell-based; how it was run: as §1
ARO = assay: Cytotoxicity against human Aro cells by MTT assay; assay type: functional, cell-based; how it was run: as §1
PT-45 = assay: Cytotoxicity against human PT45 cells by MTT assay; assay type: functional, cell-based; how it was run: as §1
HepG2 [4] = assay: Cell cycle arrest at G2/M phase in HepG2 cells at 5-10 uM; assay type: functional, Homo sapiens
OVCAR-3 [5] = assay: Cell cycle arrest at G2/M phase in Ovcar3 cells at 5-10 uM; assay type: functional, Homo sapiens
4T1 = assay: Cytotoxicity against mouse 4T1 cells by MTT assay; assay type: functional, cell-based; how it was run: as §1
MCF7 = assay: Cytotoxicity against human MCF7 cells by MTT assay; assay type: functional, cell-based; how it was run: as §1
Aromatase [6] = target: T1, Aromatase (Homo sapiens, UniProt P11511); assay: Inhibition of aromatase activity in H295R cells at 5 uM; assay type: cell-based
T1 sequence (P11511 whole entry): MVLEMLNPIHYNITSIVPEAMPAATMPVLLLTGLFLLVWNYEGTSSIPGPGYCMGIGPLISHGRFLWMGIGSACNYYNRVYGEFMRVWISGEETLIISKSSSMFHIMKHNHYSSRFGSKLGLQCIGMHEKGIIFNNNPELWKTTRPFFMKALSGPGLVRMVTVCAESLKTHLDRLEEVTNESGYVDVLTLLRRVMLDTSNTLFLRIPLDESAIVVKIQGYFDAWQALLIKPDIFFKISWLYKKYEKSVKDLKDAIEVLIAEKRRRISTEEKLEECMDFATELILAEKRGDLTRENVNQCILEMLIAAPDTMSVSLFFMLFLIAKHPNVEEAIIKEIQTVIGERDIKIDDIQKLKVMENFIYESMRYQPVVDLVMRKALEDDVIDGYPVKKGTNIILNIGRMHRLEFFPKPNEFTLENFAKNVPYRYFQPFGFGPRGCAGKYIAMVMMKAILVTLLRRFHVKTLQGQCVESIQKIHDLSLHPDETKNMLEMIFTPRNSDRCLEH
How it was run: (§2)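 H295R cells cultured 24 h in DMEM-F12 with or without forskolin (25 µM). Compound (5, 10 or 15 µM) added 1 h before [1β-³H]androstenedione substrate (0.5 µM), then 2 h further exposure. Modified tritiated water release read-out as pmol ³H₂O/h/mg protein. Letrozole reference. Mean ± SEM of three experiments in triplicate.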

Aromatase [7] = target: T1, Aromatase; assay: Inhibition of aromatase activity in H295R cells at 10 uM; assay type: cell-based; how it was run: as §2
Aromatase [8] = target: T1, Aromatase; assay: Inhibition of aromatase activity in H295R cells at 15 uM; assay type: cell-based; how it was run: as §2
Tubulin (Homo sapiens) [9] = target: T2, Tubulin (Homo sapiens) (UniProt P68371+Q9H4B7+P0DPH7+P68366+Q13509+Q71U36+P04350+Q3ZCM7+P07437+P68363+Q9BQE3+Q6PEY2+Q13885+Q9BVA1+Q9BUF5); assay: Microtubule disassembly in Ovcar3 cells at 5 uM; assay type: functional, cell-based; conditions: OVCAR-3
How it was run: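 Ovcar-3 cells exposed 18 h to 5 µM (drug-free and vincristine 5 µM controls), fixed, stained with anti-β-tubulin antibody, and microtubule distribution examined by fluorescence microscopy.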

Tubulin (Homo sapiens) [10] = target: T2, Tubulin (Homo sapiens); assay: Inhibition of tubulin polymerization at 5 uM; assay type: protein-complex assay
How it was run: (§3)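 Fluorimetric microtubule polymerization kit using purified tubulin. Compound at 5, 2.5, 1.25 and 0.625 µM; fluorescence (ex 355/em 450 nm) read every minute for 60 min. Taxol and vincristine (3 µM) as references.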

BNL [11] = assay: Cytotoxicity against BNL 1ME A.7R.1 cells subcutaneously implanted in BALB/c mouse at 40 mg/kg, ip; assay type: functional; conditions: route intraperitoneal
How it was run: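 Male Balb/c mice implanted subcutaneously in the dorsal region with 10⁷ syngenic hepatocarcinoma cells. From day 2, daily intraperitoneal dosing at 40 mg/kg, with saline and vehicle control groups (n = 8-12 per group). Tumour measured daily by calipers over 10 days; volume = A × B²/2. Means ± SE.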

Tubulin (Homo sapiens) [12] = target: T2, Tubulin (Homo sapiens); assay: Inhibition of tubulin polymerization at 2.5 uM; assay type: protein-complex assay; how it was run: as §3

Activity (Aromatase [6])	Activity (Aromatase [7])	Activity (Aromatase [8])	Activity (Tubulin (Homo sapiens) [9])	Activity (Tubulin (Homo sapiens) [10])	Activity (Tubulin (Homo sapiens) [12])	SMILES	IC50 (HT-29) [µM]	IC50 (NCI-H295R) [µM]	IC50 (A549) [µM]	IC50 (HepG2 [1]) [µM]	IC50 (OVCAR-3 [2]) [µM]	IC50 (BNL [3]) [µM]	IC50 (HeLa) [µM]	IC50 (ARO) [µM]	IC50 (PT-45) [µM]	Activity (HepG2 [4]) [%]	Activity (OVCAR-3 [5]) [%]	IC50 (4T1) [µM]	IC50 (MCF7) [µM]	Activity (BNL [11]) [%]
–	–	–	–	–	–	Cc1cccc(-c2cc(O)c3c(ccc4[nH]ccc43)n2)c1	8	8	6	10	20	6	6	7	7	16	19.5	25	7	–
–	–	–	–	–	–	CC(=O)O[C@H]1C(=O)[C@@]2(C)[C@H]([C@H](OC(=O)c3ccccc3)[C@]3(O)C[C@H](OC(=O)[C@H](O)[C@@H](NC(=O)c4ccccc4)c4ccccc4)C(C)=C1C3(C)C)[C@]1(OC(C)=O)CO[C@@H]1C[C@@H]2O [PACLITAXEL]	–	0.08	–	–	–	0.2	–	–	–	–	–	0.2	–	–
–	–	–	–	–	–	Oc1ccnc2ccc3[nH]ccc3c12	> 50	> 50	> 50	> 50	> 50	> 50	> 50	> 50	> 50	–	–	> 50	> 50	–
Not Active	Not Active	Not Active	–	–	–	Oc1cc(-c2cccc(Br)c2)nc2ccc3[nH]ccc3c12	9	5	6	6	10	4	5	5	6	40.3	42.9	20	5	–
Not Active	Not Active	Not Active	–	–	–	COc1cccc(-c2cc(O)c3c(ccc4[nH]ccc43)n2)c1	6	0.7	2	6	7	4	0.7	1	0.7	49.3	65.3	4	2	–
–	–	–	–	–	–	Nc1cccc(-c2cc(O)c3c(ccc4[nH]ccc43)n2)c1	> 50	50	30	30	50	> 50	7	30	8	17.1	14	50	15	–
–	–	–	–	–	–	CCN(CC)CCn1ccc2c3c(O)cc(-c4ccccc4)nc3ccc21	6	6	12	7	18	5	5	20	5	15.1	16.6	9	8	–
–	–	–	–	–	–	N#Cc1cccc(-c2cc(O)c3c(ccc4[nH]ccc43)n2)c1	> 50	> 50	> 50	40	> 50	40	8	3	40	17.3	15	> 50	> 50	–
–	–	–	–	–	–	COC(=O)c1cc2c([nH]1)c(OC)cc1nc(-c3ccccc3)cc(O)c12	> 50	> 50	> 50	> 50	> 50	> 50	> 50	> 50	> 50	15.4	14.4	> 50	> 50	–
–	–	–	–	–	–	N#Cc1ccc(-c2cc(O)c3c(ccc4[nH]ccc43)n2)cc1	> 50	30	15	10	50	15	15	40	20	21.5	14.9	25	50	–
–	–	–	Active	–	–	CC[C@]1(O)C[C@H]2CN(CCc3c([nH]c4ccccc34)[C@@](C(=O)OC)(c3cc4c(cc3OC)N(C=O)[C@H]3[C@@](O)(C(=O)OC)[C@H](OC(C)=O)[C@]5(CC)C=CCN6CC[C@]43[C@@H]65)C2)C1 [VINCRISTINE]	–	0.09	–	–	–	0.08	–	0.0001	–	–	–	0.02	–	–
–	–	–	–	–	–	O=[N+]([O-])c1cccc(-c2cc(O)c3c(ccc4[nH]ccc43)n2)c1	> 50	40	32	30	> 50	> 50	25	39	45	15.8	10	> 50	> 50	–
Not Active	Not Active	Not Active	Active	Dose-dependent effect	Dose-dependent effect	O=c1cc(-c2ccccc2)[nH]c2ccc3[nH]ccc3c12	2	0.4	1	8	6	3	0.7	0.7	0.5	47.7	62	2	0.8	83.2
–	–	–	–	–	–	Oc1cc(-c2cccs2)nc2ccc3[nH]ccc3c12	30	5	15	10	25	8	6	7	8	15.6	17.5	20	7	–
–	–	–	–	–	–	Cc1cc(O)c2c(ccc3[nH]ccc32)n1	> 50	> 50	> 50	> 50	> 50	> 50	> 50	> 50	> 50	–	–	> 50	> 50	–

Source: ChEMBL document CHEMBL1138193, “Synthesis and biological activity of 7-phenyl-6,9-dihydro-3H-pyrrolo[3,2-f]quinolin-9-ones: a new class of antimitotic agents devoid of aromatase activity” (J Med Chem, 2006)
